Source: paper PMC11827156 (Malaria Journal, 2025)
Read-outs that look alike come from different tables or passages of the source. One block for each compound: values may come before it.

How the values were obtained:
Type in all cases: cell-based, Plasmodium falciparum
[1] = tested on: P. falciparum 3D7; conditions: 48 h; for effect on parasitaemia compared with the control: 2.5 nM compound alone
[2] = tested on: P. falciparum 3D7; conditions: 72 h; for IC50: asynchronous culture, 0.0019–2 µM, ± standard error of the mean; for reduction of P. falciparum parasitaemia by 50%: at the concentrations tested (0.0019–2 µM)
[3] = tested on: P. falciparum 3D7; experiment: Competition of TCAMS compounds; conditions: 48 h; for effect on the increase in parasitaemia promoted by melatonin: 2.5 nM compound with 100 nM melatonin; for effect on the increase in parasitaemia promoted by serotonin: 2.5 nM compound with 250 nM serotonin
In short: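 Asynchronous P. falciparum 3D7 cultures (1% parasitaemia, 2% haematocrit) were given 2.5 nM test compound with or without 250 nM serotonin or 100 nM melatonin. Incubation was 48 h at 37 °C under mixed gas, with a DMSO solvent control. Cells were stained with SYBR Green-I (1:10,000) and MitoTracker Deep Red (50 nM) for 20 min at 37 °C, then parasitaemia was read by flow cytometry. Survival is relative to solvent; triplicate, 3 independent experiments.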

[4] = read-out: IC50 (nM) 3D7, Table 1
[5] = Plasmodium falciparum, 3D7, 72 h, read-out: IC50 (nM) 3D7, Table 1

SMILES: COc1ccc2[nH]cc(CCNC(C)=O)c2c1 [Melatonin, melatonin, reference compound]
increase of P. falciparum parasitaemia compared with the control ([1]; 100 nM): 15.05%

SMILES: NCCc1c[nH]c2ccc(O)cc12 [Serotonin, serotonin, reference compound]
increase of P. falciparum parasitaemia compared with the control ([1]; 250 nM): 11.86%

SMILES: Brc1ccc(Nc2nc(NCc3ccccc3)c3ccccc3n2)cc1 [TCMDC-124574, Brc1ccc(Nc2nc(NCc3ccccc3)c3ccccc3n2)cc1]
IC50 [2, 5]: 619 ± 213 nM

SMILES: O=C1CCCN1CCCNCc1ccc(-c2ccc(-c3nc4cc(C(F)(F)F)ccc4[nH]3)s2)cc1 [TCMDC-132764, OC(= O)C(F)(F)F.FC(F)(F)c1ccc2[nH]c(nc2c1)-c1ccc(s1)-c1ccc(CNCCCN2CCCC2 = O)cc1]
IC50 [2, 4]: 259 ± 49.4 nM

SMILES: Fc1ccc2[nH]c(-c3cccc(-c4ccc(CN5CCN(c6ccncc6)CC5)cc4)c3)nc2c1 [TCMDC-132918, OC(= O)C(F)(F)F.Fc1ccc2[nH]c(nc2c1)-c1cccc(c1)-c1ccc(CN2CCN(CC2)c2ccncc2)cc1]
IC50 [2, 4]: 68.4 ± 6.93 nM

SMILES: Cn1nccc1C(=O)NCCNCc1ccc(-c2ccc(-c3nc4cc(C(F)(F)F)ccc4[nH]3)s2)cc1 [TCMDC-133018, OC(= O)C(F)(F)F.Cn1nccc1C(= O)NCCNCc1ccc(cc1)-c1ccc(s1)-c1nc2cc(ccc2[nH]1)C(F)(F)F]
IC50 [2, 4]: 284 ± 125 nM

SMILES: Clc1ccc2nccc(N3CCC(CN4CCC(c5c[nH]c6ccccc56)CC4)CC3)c2c1 [TCMDC-134281, OC(= O)C(F)(F)F.Clc1ccc2nccc(N3CCC(CN4CCC(CC4)c4c[nH]c5ccccc45)CC3)c2c1]
IC50 [2, 4]: 72.9 ± 10 nM

SMILES: COc1ccc(NC(=O)[C@H](CC(C)C)Nc2cc(C)nc(NCCc3ccccc3)n2)cc1 [TCMDC-134778, OC(= O)C(F)(F)F.COc1ccc(NC(= O)[C@H](CC(C)C)Nc2cc(C)nc(NCCc3ccccc3)n2)cc1]
IC50 [2, 4]: 497 ± 99.5 nM

SMILES: O=C(c1ccc(F)cc1)N1CCOC(CCN2CCC(c3ccccc3)CC2)(c2ccc(Cl)c(Cl)c2)C1 (stereo not drawn) [TCMDC-135334, Fc1ccc(cc1)C(= O)N1CCOC(CCN2CCC(CC2)c2ccccc2)(C1)c1ccc(Cl)c(Cl)c1]
reduction of P. falciparum parasitaemia by 50% [2]: could not reduce P. falciparum parasitaemia by 50%

SMILES: CCOc1ccc(C(=O)N2CCOC(CCN3CCC(c4ccccc4)CC3)(c3ccc(Cl)c(Cl)c3)C2)cc1 (stereo not drawn) [TCMDC-135344, CCOc1ccc(cc1)C(= O)N1CCOC(CCN2CCC(CC2)c2ccccc2)(C1)c1ccc(Cl)c(Cl)c1]
IC50 [2, 4]: 462 ± 185 nM

SMILES: O=C(NC1CCC(CN2CCC(c3c[nH]c4ccccc34)CC2)CC1)c1cc(-c2ccc(F)cc2F)ccc1O (stereo not drawn) [TCMDC-139894, Oc1ccc(cc1C(= O)NC1CCC(CN2CCC(CC2)c2c[nH]c3ccccc23)CC1)-c1ccc(F)cc1F]
reduction of P. falciparum parasitaemia by 50% [2]: could not reduce P. falciparum parasitaemia by 50%

SMILES: O=C(Nc1ccccc1)N(Cc1cccc(-c2cccc(CNCc3ccc4c(c3)OCO4)c2)c1)C1CCN(Cc2ccccc2)CC1 [TCMDC-140590, OC(= O)C(F)(F)F.O = C(Nc1ccccc1)N(Cc1cccc(c1)c1cccc(CNCc2ccc3OCOc3c2)c1)C1CCN(Cc2ccccc2)CC1]
IC50 [2, 4]: 285 ± 144 nM

Second part, led by results:

IC50 [2, 4]: 759 ± 131 nM
SMILES: COc1ccc(CN2C(=S)N(Cc3ccccc3)C(=O)C2CC(=O)Nc2ccccc2)cc1OC (stereo not drawn) [TCMDC-123874, COc1ccc(CN2C(CC(= O)Nc3ccccc3)C(= O)N(Cc3ccccc3)C2 = S)cc1OC]

IC50 [2, 4]: 80.2 ± 18.9 nM
SMILES: COc1ccc(C2CC(=O)C3=C(C2)NC(C)=C(C(=O)OC(C)C)C3c2cccc(O)c2)cc1OC (stereo not drawn) [TCMDC-125636, COc1ccc(cc1OC)C1CC(= O)C2 = C(C1)NC(C) = C(C2c1cccc(O)c1)C(= O)OC(C)C]

IC50 [2, 5]: 909 ± 65.1 nM
SMILES: CCCCCC(C)C(C)c1cc(O)c2c(c1)OC(C)(C)CC2(O)c1ccnn1C (stereo not drawn) [TCMDC-131795, CCCCCC(C)C(C)c1cc(O)c2c(OC(C)(C)CC2(O)c2ccnn2C)c1]

IC50 [2, 5]: 434 ± 81.2 nM
SMILES: COc1cc2nc(NCCc3ccccc3)nc(NCCCc3ccccc3)c2cc1OC [TCMDC-135301, COc1cc2nc(NCCc3ccccc3)nc(NCCCc3ccccc3)c2cc1OC]
effect on parasitaemia compared with the control [1]: induced a significant increase in parasitaemia | increase in parasitaemia ([1]; 2.5 nM): 9.69% | effect on the increase in parasitaemia promoted by melatonin [3]: able to inhibit the increase in parasitaemia partially | effect on the increase in parasitaemia promoted by serotonin [3]: unable to prevent the effect of the neurotransmitter on P. falciparum parasitaemia

IC50 [2, 4]: 442 ± 78.8 nM
SMILES: COc1cc(NC(=O)N2CCOC(CCN3CCC4(CCc5ccccc54)CC3)(c3ccc(Cl)c(Cl)c3)C2)cc(OC)c1 (stereo not drawn) [TCMDC-135338, COc1cc(NC(= O)N2CCOC(CCN3CCC4(CCc5ccccc45)CC3)(C2)c2ccc(Cl)c(Cl)c2)cc(OC)c1]

IC50 [2, 4]: 75.5 ± 18.2 nM
SMILES: COc1cc(NC(=O)N2CCOC(CCN3CCC4(CCc5ccccc54)CC3)(c3ccc(Cl)c(Cl)c3)C2)cc(OC)c1OC (stereo not drawn) [TCMDC-135346, COc1cc(NC(= O)N2CCOC(CCN3CCC4(CCc5ccccc45)CC3)(C2)c2ccc(Cl)c(Cl)c2)cc(OC)c1OC]

IC50 [2, 5]: 1210 ± 315 nM
SMILES: COc1cc2nc(NCCc3ccccc3)nc(N(C)Cc3ccccc3)c2cc1OC [TCMDC-135385, COc1cc2nc(NCCc3ccccc3)nc(N(C)Cc3ccccc3)c2cc1OC]
effect on parasitaemia compared with the control [1]: induced a significant increase in parasitaemia | effect on the increase in parasitaemia promoted by melatonin [3]: unable to block their effects on the erythrocyte cycle | effect on the increase in parasitaemia promoted by serotonin [3]: unable to prevent the effect of the neurotransmitter on P. falciparum parasitaemia

IC50 [2, 5]: 734 ± 162 nM
SMILES: COc1cc2nc(NCCc3ccccc3)nc(NCc3cc(C)no3)c2cc1OC [TCMDC-135435, COc1cc2nc(NCCc3ccccc3)nc(NCc3cc(C)no3)c2cc1OC]
effect on parasitaemia compared with the control [1]: did not significantly affect parasitaemia compared with the control | effect on the increase in parasitaemia promoted by melatonin [3]: able to inhibit the increase in parasitaemia partially | effect on the increase in parasitaemia promoted by serotonin [3]: unable to prevent the effect of the neurotransmitter on P. falciparum parasitaemia

IC50 [2, 5]: 287 ± 24.2 nM
SMILES: COc1cc2nc(NCCc3ccccc3)nc(NCc3cnn(C)c3C)c2cc1OC [TCMDC-135459, COc1cc2nc(NCCc3ccccc3)nc(NCc3cnn(C)c3C)c2cc1OC]
effect on parasitaemia compared with the control [1]: induced a significant increase in parasitaemia | effect on the increase in parasitaemia promoted by melatonin [3]: unable to block their effects on the erythrocyte cycle | effect on the increase in parasitaemia promoted by serotonin [3]: unable to prevent the effect of the neurotransmitter on P. falciparum parasitaemia

IC50 [2, 4]: 336 ± 176 nM
SMILES: COc1ccc2ncc(F)c([C@H](O)CN3CCC(NCc4ccc5c(c4)NC(=O)CO5)CC3)c2c1 [TCMDC-135829, Cl.COc1ccc2ncc(F)c([C@H](O)CN3CCC(CC3)NCc3ccc4OCC(= O)Nc4c3)c2c1]

IC50 [2, 4]: 110 ± 46.2 nM
SMILES: Cc1cc(NC(=O)NCCN2CCC(NC(=O)c3ccc(Cl)cc3)CC2)c2ccccc2n1 [TCMDC-136171, Cc1cc(NC(= O)NCCN2CCC(CC2)NC(= O)c2ccc(Cl)cc2)c2ccccc2n1]

IC50 [2, 5]: 216 ± 15.4 nM
SMILES: CCN(CCNc1nc(NCCc2cnc[nH]2)nc(N(CCC#N)Cc2ccccc2)n1)c1cccc(C)c1 [TCMDC-139258, CCN(CCNc1nc(NCCc2cnc[nH]2)nc(n1)N(CCC#N)Cc1ccccc1)c1cccc(C)c1]

IC50 [2, 4]: 98.2 ± 25.1 nM
SMILES: COc1cc(C)nc2ccc(NC(=O)c3ccc(C(=O)Nc4ccc5nc(C)cc(OC)c5c4)cc3)cc12 [TCMDC-139502, COc1cc(C)nc2ccc(NC(= O)c3ccc(cc3)C(= O)Nc3ccc4nc(C)cc(OC)c4c3)cc12]

IC50 [2, 4]: 215 ± 27.9 nM
SMILES: CC[C@H](NC(=O)c1c(CC2CCN(CC(C)=O)CC2)c(-c2ccccc2)nc2ccccc12)c1ccccc1 [TCMDC-141946, CC[C@H](NC(= O)c1c(CC2CCN(CC(C) = O)CC2)c(nc2ccccc12)-c1ccccc1)c1ccccc1]
